Assay [1] has as its system Rattus norvegicus. The assay can be described thus: In vivo dose required to inhibit vas deferens contraction by 25% after pretreatment with prazosin in pithed rats. (prejunctional). The format is functional. The essentials: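 Pithed rats pretreated with prazosin (1 mg/kg). Compound given iv in cumulative doses. ED25 is the dose (μg/kg) inhibiting vas deferens contraction by 25%. Separate groups of rats (n = 4-6).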

Assay [2] addresses T1, Adrenergic receptor alpha-2 (Rattus norvegicus, UniProt P22086+P19328+P22909).
T1 sequence (P22086 whole entry): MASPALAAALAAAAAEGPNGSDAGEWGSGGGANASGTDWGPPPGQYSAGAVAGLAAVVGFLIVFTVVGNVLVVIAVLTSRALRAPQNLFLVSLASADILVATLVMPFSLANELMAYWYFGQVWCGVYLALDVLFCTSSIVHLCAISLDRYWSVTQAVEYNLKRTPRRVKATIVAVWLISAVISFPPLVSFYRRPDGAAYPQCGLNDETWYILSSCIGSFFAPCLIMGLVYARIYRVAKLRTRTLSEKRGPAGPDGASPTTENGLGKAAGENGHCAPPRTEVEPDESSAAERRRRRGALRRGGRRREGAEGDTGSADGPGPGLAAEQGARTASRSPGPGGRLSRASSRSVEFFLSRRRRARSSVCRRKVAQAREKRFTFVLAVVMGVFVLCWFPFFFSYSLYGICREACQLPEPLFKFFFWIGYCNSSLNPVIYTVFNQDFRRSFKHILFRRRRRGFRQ
T1 sequence (P19328 whole entry): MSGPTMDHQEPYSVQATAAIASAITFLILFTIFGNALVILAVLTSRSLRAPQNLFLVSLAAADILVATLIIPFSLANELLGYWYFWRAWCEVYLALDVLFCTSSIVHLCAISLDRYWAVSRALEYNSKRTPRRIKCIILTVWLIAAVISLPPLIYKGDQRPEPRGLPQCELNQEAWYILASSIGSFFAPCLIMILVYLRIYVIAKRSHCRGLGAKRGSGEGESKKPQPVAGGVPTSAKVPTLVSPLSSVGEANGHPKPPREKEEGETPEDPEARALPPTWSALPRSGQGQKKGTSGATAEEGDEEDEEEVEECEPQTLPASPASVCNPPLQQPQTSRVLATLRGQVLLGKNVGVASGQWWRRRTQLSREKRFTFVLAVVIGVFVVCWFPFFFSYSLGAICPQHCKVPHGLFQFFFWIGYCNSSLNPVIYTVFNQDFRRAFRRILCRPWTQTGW
T1 sequence (P22909 whole entry): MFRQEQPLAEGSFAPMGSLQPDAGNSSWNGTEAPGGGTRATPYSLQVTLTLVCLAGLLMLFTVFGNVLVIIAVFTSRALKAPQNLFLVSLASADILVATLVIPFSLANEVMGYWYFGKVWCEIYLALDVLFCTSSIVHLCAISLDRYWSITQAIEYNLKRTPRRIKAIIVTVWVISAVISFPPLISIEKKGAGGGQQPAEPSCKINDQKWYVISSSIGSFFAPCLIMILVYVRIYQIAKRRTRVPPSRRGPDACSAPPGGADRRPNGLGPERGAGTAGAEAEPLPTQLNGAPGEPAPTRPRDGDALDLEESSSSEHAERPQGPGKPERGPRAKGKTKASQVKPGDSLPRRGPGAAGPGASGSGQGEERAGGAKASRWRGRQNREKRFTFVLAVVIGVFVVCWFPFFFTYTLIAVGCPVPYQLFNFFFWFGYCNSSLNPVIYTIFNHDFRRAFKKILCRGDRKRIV
Briefly: Inhibition of saturable binding of [3H]idazoxan to alpha2-site in rat cerebral cortical membranes. It is filed as cell membranes, Membrane.

Assay [3] deals with Adrenergic receptor alpha-1 (Rattus norvegicus). The assay can be described thus: […] towards alpha-1 adrenergic receptor determined as the dose required to produce a two fold shift of the cirazoline on diastolic blood pressure (in vitro). The note with it: Artery.

As to `c1ccc(CN2c3ccccc3CC2C2=NCCN2)cc1` (stereo not drawn), in assay [1], the ED25 amounted to 9.5 µg/kg. Moreover, the Ki in assay [2] was found to be 1.87 nM. The Postjunctional antagonist potency in assay [3] amounted to 120.

The Ki is the dissociation constant of the complex between target and ligand, obtained from inhibition or displacement.
